# Hits are enriched below; roughly 2.2% of the tested compounds scored in any of these assays.
# V-ATPase pH: regulators of yeast V-ATPase proton pumping, primary screen, pHLuorin cytosolic pH fluorescence. hit rate 0.37% among 350,000. response, % at 10 µM. S. cerevisiae; in the data active = response mostly above about 7.3%, no sharp cut-off; inactive = mostly below about 5.4%; note: actives read high
# GalR3 antag: GalR3 antagonists in HEK293 cells, primary screen, cell-based, fluorescence readout; HEK293 GalR3-CNG cAMP membrane potential fluorescence; galR3 body fused to GalR1 C-terminus; Galanin receptor type 3 (Homo sapiens), O60755; inhibition, % at 3 µM; hit rate 0.44% among 360,000;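 active = inhibition above the screen-wide average plus 3 SD, cut at about 13% in these data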;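 note: forskolin and galanin both at EC90 stimulate the cells; cAMP rise reported by CNG channel membrane potential dye signal; 0% = forskolin plus galanin with DMSO and 100% = forskolin alone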
# Target sequence (O60755 1-299 limits assumed): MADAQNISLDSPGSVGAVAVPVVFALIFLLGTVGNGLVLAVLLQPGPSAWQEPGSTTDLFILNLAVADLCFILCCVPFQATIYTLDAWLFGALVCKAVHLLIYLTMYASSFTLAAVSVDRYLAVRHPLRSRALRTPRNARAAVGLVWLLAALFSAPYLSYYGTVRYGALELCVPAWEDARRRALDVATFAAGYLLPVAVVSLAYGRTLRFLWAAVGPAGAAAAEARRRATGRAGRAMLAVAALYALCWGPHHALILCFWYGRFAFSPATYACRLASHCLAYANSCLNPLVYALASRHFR
# FXN GAA850 act: FXN promoter activators, primary screen, cell-based, luciferase luminescence, HEK293 lucGAA850; AID 540364, 2011; HEK293 lucGAA850 FXN promoter luciferase reporter, 24 h; percent of 10 µM SAHA response; activation, % at 6 µM; hit rate 0.56% among 360,000;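 active = activation above the average of all compounds screened plus 3 SD, cutoff fixed separately per campaign, cut at about 7.5% in these data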;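 note: 0% = DMSO wells and 100% = 10 µM SAHA wells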
# NR2E3 ag-1: NR2E3 agonists in two-hybrid cells, primary screen, cell-based, luminescence, CHO-S, Gal4-NCOR/VP16-NR2E3; Photoreceptor-specific nuclear receptor (Homo sapiens), Q9Y5X4; luciferase; inhibition of corepressor binding, % at 3.98 µM; hit rate 0.35% among 360,000; AID 602229, 2012;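 active = inhibition above the mean of all tested compounds plus 3 SD, cut at about 70% in these data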;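 note: 0% = DMSO with NR2E3 transfected cells and 100% = cells lacking NR2E3 construct; higher means lower luciferase signal from less NR2E3 corepressor binding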
# Target sequence (Q9Y5X4 whole entry, looked up, the tested form may be a part): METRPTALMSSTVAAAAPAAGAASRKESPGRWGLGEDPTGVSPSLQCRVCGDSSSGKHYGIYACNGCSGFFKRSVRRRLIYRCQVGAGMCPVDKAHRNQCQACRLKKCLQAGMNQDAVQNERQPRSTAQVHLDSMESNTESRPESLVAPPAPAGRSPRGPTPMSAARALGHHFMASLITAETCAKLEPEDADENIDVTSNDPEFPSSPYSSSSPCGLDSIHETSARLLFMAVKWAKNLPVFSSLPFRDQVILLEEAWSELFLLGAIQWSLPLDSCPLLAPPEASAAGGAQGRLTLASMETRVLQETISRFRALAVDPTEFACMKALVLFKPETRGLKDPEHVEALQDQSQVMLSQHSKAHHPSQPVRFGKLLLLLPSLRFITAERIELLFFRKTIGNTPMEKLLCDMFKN
# HIV Env fusion: inhibitors of HIV-1 Env-driven cell-cell fusion, primary screen, HeLa-JRFL effector, CEM21 target cells, luciferase; inhibition, % at 12.3 µM; hit rate 1.1% among 360,000;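 active = mean replicate inhibition score of at least 50 and every replicate individually at or above 50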;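 note: 0% = plate neutral controls and 100% = maraviroc near 300 nM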
# NR2E3 ag-2: inhibitors of NR2E3-RetCOR corepressor binding, primary screen, NR2E3 agonist project, biochemical, TR-FRET, GST-NR2E3, biotin-RetCOR. hit rate 0.12% among 320,000. Photoreceptor-specific nuclear receptor (Homo sapiens), Q9Y5X4. inhibition of corepressor binding, % at 4.78 µM. 1536-well;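 active = percent inhibition above the cutoff of mean plus 3 SD of all tested compounds, set per screening campaign, cut at about 20% in these data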;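 note: 0% = DMSO wells and 100% = biotin wells as full block of FRET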
#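 System: GST-tagged NR2E3 plus biotinylated RetCOR corepressor; Amount: 1.35 nM GST-tagged NR2E3 final; Dosing: single nominal compound dose of 4.8 µM; Schedule: 5 h incubation at 4 °C; Technique: TR-FRET with europium anti-GST and streptavidin-D2, 340 nm excitation; Controls: biotin wells as high control, 0.6% DMSO wells as low control.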
# NR2E3 ag confirm: NR2E3 agonist confirmation in cells, cell-based, luminescence, CHO-S two-hybrid; shares compounds with NR2E3 ag-1; CHO-S mammalian two-hybrid NR2E3-NCOR, luciferase luminescence; inhibition, % at 3.98 µM; hit rate 51% among 2,300; AID 624378, 2012;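 active = average inhibition above a cutoff equal to the mean inhibition of all tested compounds plus one SD, cut at about 70% in these data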;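 note: 0% = DMSO in NR2E3 cells and 100% = DMSO in cells lacking NR2E3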
# VP16 counter: GAL4-VP16 reporter modulators, confirmation, counter-screen for NR2E3 agonist project, cell-based, luminescence, CHO-S, high throughput; shares compounds with NR2E3 ag-1; CHO-S GAL4-VP16 luciferase reporter; inhibition, % at 3.98 µM; hit rate 29% among 2,300;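 active = mean inhibition above a cutoff equal to the average over all tested compounds plus one standard deviation, cut at about 70% in these data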;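 note: luciferase from a UAS reporter driven by GAL4-VP16 transactivation; 0% = DMSO with VP16-transfected cells and 100% = DMSO with cells lacking VP16; higher means less reporter light so more repression of VP16 activity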
# GalR3 antag conf: GalR3 antagonist hit confirmation, cell-based, fluorescence, triplicate | shares compounds with GalR3 antag | HEK293 GalR3 CNG cAMP biosensor, membrane potential fluorescence; galR3 fused to GalR1 carboxy tail; challenged with forskolin and galanin at EC90 | inhibition, % at 3 µM | hit rate 59% among 1,600 | AID 652245, 2013;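 active = inhibition above the primary screen's cutoff, the mean inhibition of all screened compounds plus 3 SD, cut at about 13% in these data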;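 note: 0% = forskolin plus galanin and 100% = forskolin alone with DMSO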
# CNG parental: nonspecific cAMP agonists in parental HEK-CNG cells, counter-screen for GalR3 antagonist project, cell-based, fluorescence, high throughput | AID 652268, 2013 | hit rate 10% among 1,600 | HEK293-CNG parental cells, cAMP membrane potential fluorescence; normalised: DMSO wells 0%, forskolin wells 100% | shares compounds with GalR3 antag | activation, % at 3 µM; in the data active = activation above about 1.3%
# * marks the source's active call; other numbers are inactive results; ? = inconclusive; . = no result shown; [ ] = another dose, or the depositor's remark.
SMILES,V-ATPase pH,GalR3 antag,FXN GAA850 act,NR2E3 ag-1,HIV Env fusion,NR2E3 ag-2,NR2E3 ag confirm,VP16 counter,GalR3 antag conf,CNG parental
COCc1cc(=O)n2[nH]c(C)c(-c3ccc(Cl)cc3)c2n1,-4,3,1,51,3,.,42,35,.,.
COc1ccc(/C(C)=N/NC(=S)NCCc2ccccc2)c(O)c1,4,-10,0,48,7,2,-18,-1,.,.
COc1ccccc1C(=O)Nc1nc2ccccc2s1,0,-11,-12,66,79*,1,65,52,.,.
C[C@@H]1CN([C@@H](C)CO)C(=O)c2cc(-c3ccccc3F)cnc2O[C@@H]1CN(C)C(=O)C1CCOCC1,.,.,.,.,-1[16.7 µM],.,.,.,.,.
CCOc1cc(S(=O)(=O)NCc2ccncc2)ccc1Cl,-1,102*,-3,88*,4,4,97*,87*,126*,-1
Cc1cccc(NC(=S)N=Nc2c(O)[nH]c3ccccc23)c1,2,-4,-1,67,27,-5,13,-11,.,.
CCOc1ccc(S(=O)(=O)NCc2ccncc2)cc1,1,91*,-4,92*,85*,2,95*,90*,108*,0
CCCOC(=O)c1ccc(OCC(O)Cn2c(C)nc3ccccc32)cc1 (stereo not given),1,105*,-4,62,?,.,65,70,123*,0
O=C(NC1CCCCCCC1)c1cc(COc2ccc3ncccc3c2)on1,2,68*,-5,80*,22,.,95*,88*,92*,1
CN(C)S(=O)(=O)c1cccc(CSCc2cccc(S(=O)(=O)N(C)C)c2)c1,-8,78*,-2,88*,?,6,94*,81*,87*,0
CCCn1c(/C=N/Nc2nc3ccccc3[nH]2)nc2ccccc21,-3,-6,5,-74,33,.,.,.,.,.
O=C(C[C@@H]1CC[C@@H]2[C@H](COC[C@H](O)CN2Cc2ccc(Oc3ccccc3)cc2)O1)N1CCN(c2ccccc2)CC1,.,.,.,.,18[16.7 µM],.,.,.,.,.
C[C@@H]1CCCCO[C@H](CN(C)C(=O)c2ccncc2)[C@H](C)CN([C@H](C)CO)C(=O)c2cc(NC(=O)C3CCCCC3)ccc2O1,.,.,.,.,4[16.7 µM],.,.,.,.,.
CCC(=O)/C=C1/Sc2ccccc2N1CC,-3,-5,-1,13,.,-1,.,.,.,.
Cc1cccc(Nc2nc(NCc3ccco3)c3ccccc3n2)c1,-1,45*,-2,74*,30,5,100*,87*,54*,8.7*
O=S1(=O)C=C(Sc2nc3ccccc3s2)c2ccccc21,.,.,.,.,.,-4,.,.,.,.
Oc1ccccc1N=Nc1nc(-c2ccccc2)c(-c2ccccc2)[nH]1,5,-8,-15,81*,.,4,68,43,.,.
C[C@H](CO)N1C[C@H](C)[C@H](CN(C)S(=O)(=O)c2ccc(Cl)cc2)OCCCC[C@H](C)Oc2ccc(NC(=O)c3ccccc3)cc2C1=O,.,.,.,.,1[16.7 µM],.,.,.,.,.
Cc1cc(C)c(C(=O)/C=C/c2cccc3ccccc23)c(=O)[nH]1,-1,1,-14,63,11,-1,14,31,.,.
CCOC(=O)C1=C(C(=O)OCC)C2N(Cc3ccc(C(F)(F)F)cc3)c3ccccc3[C@@]23C[C@@H](C(=O)OC)N(S(=O)(=O)c2cccs2)C3=N1 (stereo not given in full),.,-2,.,.,?,.,.,.,.,.
COc1ccccc1-[n+]1c(C)cc(/C=C2\Sc3ccccc3N2C)cc1C,-1,44*,-15,92*,-9,-10,97*,83*,107*,0
OC(c1ccc(F)cc1)c1nc(-c2ccncc2)cs1 (stereo not given),.,13*,-2,79*,5,.,83*,71*,32*,0
Cc1noc(C)c1COC(=O)c1cccc(S(=O)(=O)N2CCCCCC2)c1,-5,80*,2,62,.,-1,45,58,84*,0
COc1ccc(CC(=O)Nc2cccc(S(=O)(=O)N3CCCCCC3)c2)cc1OC,-2,104*,-5,80*,68*,-3,90*,77*,99*,-1
Cc1cc(C(=O)NN=Cc2c(C)[nH]c3ccccc23)c(C)o1,-3,-3,1,-34,.,.,.,.,.,.
SMILES,V-ATPase pH,GalR3 antag,FXN GAA850 act,NR2E3 ag-1,HIV Env fusion,NR2E3 ag-2,NR2E3 ag confirm,VP16 counter,GalR3 antag conf,CNG parental
NNC(=O)c1cnn(Cc2ccccc2)c1N,3,-2,-1,57,.,3,-16,1,.,.
COCC1CCCN(C(=O)c2cc(COc3ccc4ncccc4c3)on2)C1 (stereo not given),2,100*,-4,105*,?,2,94*,87*,125*,0
O=C(N/N=C/c1ccc(O)cc1)c1ccc(COc2cc(Cl)ccc2Cl)o1,0,-3,2,54,.,2,42,-17,.,.
CCC1=NN(C(=O)c2ccc(Br)cc2)C(O)(c2ccccc2)C1 (stereo not given),-1,-1,1,-61,-6,1,.,.,.,.
COc1ccc(C2=Nn3c(nnc3-c3cccnc3)SC2)cc1,-3,-3,1,4,-28,.,.,.,.,.
Cc1nc(N)nc(-c2ccccc2O)n1,-5,-5,4,-8,.,1,.,.,.,.
CN(C)S(=O)(=O)N1CCC(Oc2cccc(C(=O)NC3CCCCC3)c2)CC1,4,14*,-5,48,38,-3,24,42,62*,0
